Bioassay records from PubChem BioAssay.
NR2E3 ag-1: NR2E3 agonists in two-hybrid cells, primary screen, cell-based, luminescence, CHO-S, Gal4-NCOR/VP16-NR2E3 | luciferase | inhibition of corepressor binding, % at 3.98 µM | actives 0.35% (n = 360,000) | AID 602229, 2012;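 active = inhibition above the mean of all tested compounds plus 3 SD, cut at about 70% in these data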;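 also: 0% = DMSO with NR2E3 transfected cells and 100% = cells lacking NR2E3 construct; higher means lower luciferase signal from less NR2E3 corepressor binding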
CHT allo act: CHT positive allosteric modulators, primary screen, cell-based, membrane potential dye, choline EC20 | High affinity choline transporter 1 (Homo sapiens), Q9GZV3 | CHT-expressing cells; active compounds read high; LV-AA mutant CHT in HEK293 cells | B-score at 10 µM | actives 0.49% (n = 310,000) | AID 488977, 2010;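 active = initial fluorescence not abnormally high and integrated response B-score, plate-corrected, over 3 SD above library mean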
Target sequence (Q9GZV3 whole entry, looked up): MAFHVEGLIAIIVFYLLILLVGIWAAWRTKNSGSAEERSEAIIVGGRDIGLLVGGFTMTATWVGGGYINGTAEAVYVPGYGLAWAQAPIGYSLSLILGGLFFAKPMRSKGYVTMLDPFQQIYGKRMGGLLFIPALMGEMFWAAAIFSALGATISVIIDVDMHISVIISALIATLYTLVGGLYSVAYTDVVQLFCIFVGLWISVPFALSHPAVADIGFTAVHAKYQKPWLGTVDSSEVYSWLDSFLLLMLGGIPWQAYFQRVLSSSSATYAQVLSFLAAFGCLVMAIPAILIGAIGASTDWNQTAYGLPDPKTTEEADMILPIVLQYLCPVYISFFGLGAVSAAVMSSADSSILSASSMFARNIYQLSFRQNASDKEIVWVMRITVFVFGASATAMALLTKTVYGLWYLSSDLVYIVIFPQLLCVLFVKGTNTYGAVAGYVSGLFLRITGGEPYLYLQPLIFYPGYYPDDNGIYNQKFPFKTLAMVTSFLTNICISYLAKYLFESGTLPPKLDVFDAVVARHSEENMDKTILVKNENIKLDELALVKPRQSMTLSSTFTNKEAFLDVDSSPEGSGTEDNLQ
CHT inh: inhibitors of human choline transporter CHT; AID 488975, 2010; B-score at 10 µM; actives 0.86% (n = 310,000); High affinity choline transporter 1 (Homo sapiens), Q9GZV3; CHT-expressing cells, membrane potential dye, choline response; active compounds read low;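 active = B-score over 3 SD under the library average, and starting fluorescence ratio not unusually high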;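 also: choline stimulus applied at its EC90 after an EC20 pre-addition; B-score computed on integrated fluorescence ratio after choline addition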
NR2F2 inh: NR2F2 transcriptional activity inhibitors, primary screen, cell-based, luciferase reporter, HEK293T, luminescence; actives 0.7% (n = 370,000); inhibition, % at 8.6 µM; HEK293T NGFI-A luciferase reporter; COUP transcription factor 2 (Homo sapiens), P24468;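 active = inhibition above a per-plate cutoff, mean inhibition of test wells between control levels plus 3 SD, cut at about 38% in these data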;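 also: cells cotransfected with COUP-TFII expression vector driving the NGFI-A reporter; 0% = median of COUP-TF2 test wells and 100% = reporter-only cells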
NR2E3 ag-2: inhibitors of NR2E3-RetCOR corepressor binding, primary screen, NR2E3 agonist project, biochemical, TR-FRET, GST-NR2E3, biotin-RetCOR. AID 2300, 2010. actives 0.12% (n = 320,000). 1536-well. Photoreceptor-specific nuclear receptor (Homo sapiens), Q9Y5X4. inhibition of corepressor binding, % at 4.78 µM;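 active = percent inhibition above the cutoff of mean plus 3 SD of all tested compounds, set per screening campaign, cut at about 20% in these data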;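 also: 0% = DMSO wells and 100% = biotin wells as full block of FRET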
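Test system: GST-NR2E3 and biotin-RetCOR proteins | Quantity: 1.35 nM GST-tagged NR2E3 final | Medium: Tris pH 7.5 | Also added: 7 nM biotin-RetCOR | Dosing: Compound at 4.8 µM, single dose | Timing: 5 h at 4 °C | Detection: Time-resolved FRET | Read-out basis: Percent inhibition | Benchmarks: Biotin wells as high control, 0.6% DMSO wells as low control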
GalR3 antag: GalR3 antagonists in HEK293 cells, primary screen, cell-based, fluorescence readout | Galanin receptor type 3 (Homo sapiens), O60755 | HEK293 GalR3-CNG cAMP membrane potential fluorescence; galR3 body fused to GalR1 C-terminus | inhibition, % at 3 µM | actives 0.44% (n = 360,000) | AID 651719, 2012;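 active = inhibition above the screen-wide average plus 3 SD, cut at about 13% in these data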;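 also: forskolin and galanin both at EC90 stimulate the cells; cAMP rise reported by CNG channel membrane potential dye signal; 0% = forskolin plus galanin with DMSO and 100% = forskolin alone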
CHT inh conf: CHT inhibitors, confirmation, cell-based, membrane potential dye, duplicate | shares compounds with CHT inh | CHT activity remaining % of control (active compounds read low), % at 10 µM | CHT-expressing cells, choline membrane potential dye; LV-to-AA substituted CHT, HEK293 cells | actives 70% (n = 2,400);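 active = choline transporter activity left, mean of duplicates at 10 µM, below buffer-only control mean minus 3 SD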;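 also: depolarization triggered by choline at its EC90 following an EC20 pre-addition; 0% = hemicholinium-3 full block and 100% = buffer-only control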
HEK293 MPD ctr: membrane potential effects in parental HEK293, counter-screen for CHT inhibitor project, cell-based, membrane potential dye. actives 4% (n = 2,400). membrane potential ratio readout (active if shifted either direction beyond buffer ±3SD; no single direction) at 10 µM. shares compounds with CHT inh. choline response; active = decrease or increase beyond buffer ±3SD. AID 493222, 2011;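 also: parental cells lack the transporter so any hit is non-specific; ratio is peak minus trough fluorescence over baseline after EC90 choline challenge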
* hit, by the source's call. The list is not random: actives were taken first. Their share in the collection is about 2.3%.

Results for Cc1ccc(NC(=S)Nc2ccc(F)cc2)cc1C ?
NR2E3 ag-1: 5; CHT allo act: inactive; CHT inh: -8.8*; NR2F2 inh: 8; NR2E3 ag-2: 1; GalR3 antag: -6; CHT inh conf: 65%*; HEK293 MPD ctr: inactive

Results for CCCCNC(=O)CCC(=O)Nc1ccc2nc(N3CCOCC3)cc(C)c2c1 ?
NR2E3 ag-1: -7; CHT allo act: inactive; CHT inh: inactive; NR2F2 inh: -40; NR2E3 ag-2: 1; GalR3 antag: 0

Results for Cc1ccccc1-n1nnnc1SCC(N)=O ?
NR2E3 ag-1: 9; CHT allo act: inactive; CHT inh: inactive; NR2F2 inh: -6; NR2E3 ag-2: -1; GalR3 antag: -3

Results for CC(SCc1ccccc1)C(=O)N/N=C/c1ccc(OCC(=O)NCc2ccco2)cc1 (stereo not given) ?
NR2E3 ag-1: -20; CHT allo act: inactive; CHT inh: -8.1*; NR2F2 inh: 8; NR2E3 ag-2: 2; GalR3 antag: -6; CHT inh conf: 47%*; HEK293 MPD ctr: inactive

What do the screens show for `O=C(CSc1nnc(-c2cccnc2)n1-c1ccccc1)Nc1cccc2ccccc12`?
NR2F2 inh: 10

How did COc1ccc(S(=O)(=O)Cc2ccc(C(=O)N3CCN(c4cccc(C)c4)C(C)C3)o2)cc1 (stereo not given) do in these assays?
NR2E3 ag-1: -33; CHT allo act: inactive; CHT inh: -5.4*; NR2F2 inh: 29; NR2E3 ag-2: 3; GalR3 antag: -6; CHT inh conf: inactive; HEK293 MPD ctr: inactive

What do the screens show for `c1ccc(CN2CCN(c3ncnc4nc[nH]c34)CC2)cc1`?
NR2E3 ag-1: 5; CHT allo act: inactive; CHT inh: inactive; NR2F2 inh: -16; NR2E3 ag-2: 4; GalR3 antag: 4

Results for CCOC(=O)c1cnc2c(C)cc(Cl)cc2c1N1CCN(C)CC1 ?
NR2E3 ag-1: -31; CHT allo act: inactive; CHT inh: -6.4*; NR2F2 inh: -9; NR2E3 ag-2: -1; GalR3 antag: -12; CHT inh conf: 34%*; HEK293 MPD ctr: inactive

How did Cc1ccc(-c2csc3nc(SCC(=O)Nc4ccc(Cl)c(C(=O)O)c4)[nH]c(=O)c23)cc1 do in these assays?
NR2E3 ag-1: 22; CHT allo act: inactive; CHT inh: -5.6*; NR2F2 inh: -12; NR2E3 ag-2: 5; GalR3 antag: -10; CHT inh conf: 67%*; HEK293 MPD ctr: inactive

Results for NC(=O)c1ccc(NCCc2ccccc2)c([N+](=O)[O-])c1 ?
NR2E3 ag-1: -7; CHT allo act: inactive; CHT inh: -5*; NR2F2 inh: 0; NR2E3 ag-2: -1; GalR3 antag: -2; CHT inh conf: inactive; HEK293 MPD ctr: inactive

How did O=C(C1CC1)C1(C(=O)N2CCOCC2)CC(c2ccccn2)=NO1 (stereo not given) do in these assays?
NR2F2 inh: 2
